Results: ChEMBL document CHEMBL1144782, “Isoindolo[2,1-a]quinoxaline derivatives, novel potent antitumor agents with dual inhibition of tubulin polymerization and topoisomerase I” (2008)

Tests used:
Assay type in all cases: functional
[1] = test system: CCRF-CEM; assay: Antitumor activity against human CCRF-CEM cells
In short: (§1)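 Run by the NCI in its in vitro disease-oriented screen of about 60 human tumour cell lines. For each line it reports pGI50 (50% net growth inhibition), pTGI (total growth inhibition) and pLC50 (50% net cell death), each as –log molar concentration. Where an effect was not reached within the tested range, the highest tested concentration was used.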

[2] = Antitumor activity against human NCI-H322 cells; in short: as §1
[3] = test system: NCI/ADR-RES; assay: Antitumor activity against human NCI/ADR-RES cells; in short: as §1
[4] = test system: CAKI-1; assay: Antitumor activity against human CAKI1 cells; in short: as §1
[5] = test system: PC-3; assay: Antitumor activity against human PC3 cells; in short: as §1
[6] = test system: 786-0; assay: Antitumor activity against human 786-0 cells; in short: as §1
[7] = test system: CCRF-CEM; assay: Resistance index, Ratio of GI50 for human vinblastine-resistant CEM cells to GI50 for human CEM cells
[8] = test system: SK-OV-3; assay: Antitumor activity against human SKOV3 cells; in short: as §1
[9] = test system: SK-MEL-28; assay: Antitumor activity against human SKMEL28 cells; in short: as §1
[10] = test system: SF-295; assay: Antitumor activity against human SF295 cells; in short: as §1
[11] = test system: SF-268; assay: Cell viability against human SF268 cells at 10 uM
[12] = test system: Hs-578T; assay: Antitumor activity against human HS578T cells; in short: as §1
[13] = test system: MDA-MB-435; assay: Antitumor activity against human MDA-MB-435 cells; in short: as §1
[14] = test system: NCI-H460; assay: Antitumor activity against human NCI-H460 cells; in short: as §1
[15] = test system: MCF7; assay: Resistance index, Ratio of GI50 for human multidrug-resistant MCF7 cells to GI50 for human MCF7 cells
In short: (§2)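 Growth inhibition by MTT after 72 h incubation. Resistant sublines: LoVoDoxo and MCF-7 MDR were kept in 0.1 µg/mL doxorubicin; CEMVbl-100 was selected against vinblastine. GI50 given as mean ± SEM of three independent experiments. Resistance index is resistant-line GI50 over parental GI50.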

[16] = test system: A498; assay: Antitumor activity against human A498 cells; in short: as §1
[17] = test system: MCF7; assay: Cell viability against human MCF7 cells at 10 uM
[18] = test system: MCF7; assay: Growth inhibition of human MCF7 cells after 72 hrs by MTT assay; conditions: MCF7, 72 h; in short: as §2
[19] = test system: Malme-3M; assay: Antitumor activity against human MALME3M cells; in short: as §1
[20] = test system: SN12C; assay: Antitumor activity against human SN12C cells; in short: as §1
[21] = test system: NCI-H226; assay: Antitumor activity against human NCI-H226 cells; in short: as §1
[22] = test system: HOP-92; assay: Antitumor activity against human HOP92 cells; in short: as §1
[23] = test system: RXF 393; assay: Antitumor activity against human RXF393 cells; in short: as §1
[24] = test system: OVCAR-8; assay: Antitumor activity against human OVCAR8 cells; in short: as §1
[25] = test system: UACC-257; assay: Antitumor activity against human UACC257 cells
In short: (§3)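 NCI 60-cell-line screen. Parameters were GI50 (50% net growth inhibition), TGI and LC50, each reported as –log molar concentration. Where an effect was not reached within the tested range, the highest tested concentration was used in the calculation.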

[26] = test system: BT-549; assay: Antitumor activity against human BT549 cells; in short: as §1
[27] = test system: COLO 205; assay: Antitumor activity against human COLO205 cells; in short: as §1
[28] = test system: CCRF-CEM; assay: Growth inhibition of human vinblastine-resistant CEM cells after 72 hrs by MTT assay; in short: as §2
[29] = test system: IGROV-1; assay: Antitumor activity against human IGROV1 cells; in short: as §1
[30] = test system: TK-10; assay: Antitumor activity against human TK10 cells; in short: as §3
[31] = test system: UACC-62; assay: Antitumor activity against human UACC62 cells; in short: as §3
[32] = test system: SK-MEL-2; assay: Antitumor activity against human SKMEL2 cells; in short: as §1
[33] = test system: SNB-19; assay: Antitumor activity against human SNB19 cells; in short: as §1
[34] = test system: A549; assay: Antitumor activity against human A549 cells; in short: as §1
[35] = test system: HCC 2998; assay: Antitumor activity against human HCC2998 cells; in short: as §1
[36] = test system: HT-29; assay: Antitumor activity against human HT29 cells; in short: as §1
[37] = test system: NCI-H460; assay: Cell viability against human NCI-H460 cells at 10 uM
[38] = test system: OVCAR-3; assay: Antitumor activity against human OVCAR-3 cells; in short: as §1
[39] = test system: NCI-H23; assay: Antitumor activity against human NCI-H23 cells; in short: as §1
[40] = test system: CCRF-CEM; assay: Growth inhibition of human CEM cells after 72 hrs by MTT assay; in short: as §2
[41] = test system: SW-620; assay: Antitumor activity against human SW620 cells; in short: as §3
[42] = read-out: Log LC50 (the source's name) (converted)

Compound: O=c1[nH]c2ccccc2n2cc3ccccc3c12
- GI50 [1]: 5.89 µM
- LC50 [1]: > 100 µM
- TGI ([1]; read-out: pTGI (converted)): 60.3 µM
- GI50 [2]: 24 µM
- LC50 (50% net cell death) [2]: 89.1 µM
- TGI ([2]; read-out: pTGI (converted)): 46.8 µM
- GI50 [3]: 6.46 µM
- LC50 [3]: > 100 µM
- TGI ([3]; read-out: pTGI (converted)): 32.4 µM
- GI50 [4]: 17.8 µM
- LC50 [4]: 70.8 µM
- TGI ([4]; read-out: pTGI (converted)): 35.5 µM
- GI50 [5]: 5.75 µM
- LC50 (50% net cell death) [5]: > 100 µM
- TGI ([5]; read-out: pTGI (converted)): 28.8 µM
- GI50 [6]: 4.27 µM
- CC50 [6, 42]: 55 µM
- TGI ([6]; read-out: pTGI (converted)): 18.2 µM
- RatioGI50 [7]: 0.8
- GI50 [8]: 12.3 µM
- LC50 (50% net cell kill) [8]: > 100 µM
- TGI ([8]; read-out: pTGI (converted)): 35.5 µM
- GI50 [9]: 22.4 µM
- CC50 [9, 42]: > 100 µM
- TGI ([9]; read-out: pTGI (converted)): > 100 µM
- GI50 [10]: 17.8 µM
- CC50 [10, 42]: 70.8 µM
- TGI ([10]; read-out: pTGI (converted)): 35.5 µM
- Activity [11]: 9%
- GI50 [12]: 0.525 µM
- CC50 [12, 42]: > 100 µM
- TGI ([12]; read-out: pTGI (converted)): 34.7 µM
- GI50 [13]: 16.2 µM
- LC50 (50% net cell death) [13]: 58.9 µM
- TGI ([13]; read-out: pTGI (converted)): 30.9 µM
- GI50 [14]: 7.76 µM
- CC50 [14, 42]: > 100 µM
- TGI ([14]; read-out: pTGI (converted)): > 100 µM
- RatioGI50 [15]: 1.6
- GI50 [16]: 11.2 µM
- CC50 [16, 42]: 64.6 µM
- TGI ([16]; read-out: pTGI (converted)): 26.9 µM
- Activity [17]: 6%
- GI50 [18]: 6.5 µM
- GI50 [19]: 25.1 µM
- CC50 [19, 42]: 85.1 µM
- TGI ([19]; read-out: pTGI (converted)): 46.8 µM
- GI50 [20]: 1.66 µM
- LC50 [20]: 31.6 µM
- TGI ([20]; read-out: pTGI (converted)): 6.31 µM
- GI50 [21]: 2.88 µM
- LC50 (50% net cell kill) [21]: 55 µM
- TGI ([21]; read-out: pTGI (converted)): 13.8 µM
- GI50 [22]: 3.98 µM
- LC50 [22]: 51.3 µM
- TGI ([22]; read-out: pTGI (converted)): 18.6 µM
- GI50 [23]: 6.31 µM
- CC50 [23, 42]: > 100 µM
- TGI ([23]; read-out: pTGI (converted)): 30.2 µM
- GI50 [24]: 5.25 µM
- LC50 (50% net cell death) [24]: > 100 µM
- TGI ([24]; read-out: pTGI (converted)): 33.1 µM
- GI50 [25]: 15.1 µM
- LC50 [25]: 72.4 µM
- TGI ([25]; read-out: pTGI (converted)): 33.1 µM
- GI50 [26]: 19.1 µM
- LC50 (50% net cell kill) [26]: > 100 µM
- TGI ([26]; read-out: pTGI (converted)): 64.6 µM
- GI50 [27]: 4.57 µM
- LC50 [27]: > 100 µM
- TGI ([27]; read-out: pTGI (converted)): > 100 µM
- GI50 [28]: 3.8 µM
- GI50 [29]: 10.2 µM
- CC50 [29, 42]: 63.1 µM
- TGI ([29]; read-out: pTGI (converted)): 25.7 µM
- GI50 [30]: 20.4 µM
- CC50 [30, 42]: 66.1 µM
- TGI ([30]; read-out: pTGI (converted)): 37.2 µM
- GI50 [31]: 3.24 µM
- LC50 [31]: 45.7 µM
- TGI ([31]; read-out: pTGI (converted)): 15.8 µM
- GI50 [32]: 20.4 µM
- LC50 [32]: 72.4 µM
- TGI ([32]; read-out: pTGI (converted)): 38.9 µM
- GI50 [33]: 8.91 µM
- CC50 [33, 42]: > 100 µM
- TGI ([33]; read-out: pTGI (converted)): > 100 µM
- GI50 [34]: 5.89 µM
- CC50 [34, 42]: > 100 µM
- TGI ([34]; read-out: pTGI (converted)): 32.4 µM
- GI50 [35]: 5.89 µM
- LC50 [35]: 57.5 µM
- TGI ([35]; read-out: pTGI (converted)): 20.9 µM
- GI50 [36]: 4.37 µM
- LC50 [36]: > 100 µM
- TGI ([36]; read-out: pTGI (converted)): > 100 µM
- Activity [37]: 0%
- GI50 [38]: 18.6 µM
- LC50 (50% net cell death) [38]: 72.4 µM
- TGI ([38]; read-out: pTGI (converted)): 36.3 µM
- GI50 [39]: 11.2 µM
- LC50 (50% net cell kill) [39]: > 100 µM
- TGI ([39]; read-out: pTGI (converted)): 36.3 µM
- GI50 [40]: 4.7 µM
- GI50 [41]: 3.72 µM
- CC50 [41, 42]: > 100 µM
- TGI ([41]; read-out: pTGI (converted)): > 100 µM
